Assay [1] has as its target T1, Dual specificity protein phosphatase CDC14A (Homo sapiens, UniProt Q9UNH5).
T1 sequence (Q9UNH5 whole entry): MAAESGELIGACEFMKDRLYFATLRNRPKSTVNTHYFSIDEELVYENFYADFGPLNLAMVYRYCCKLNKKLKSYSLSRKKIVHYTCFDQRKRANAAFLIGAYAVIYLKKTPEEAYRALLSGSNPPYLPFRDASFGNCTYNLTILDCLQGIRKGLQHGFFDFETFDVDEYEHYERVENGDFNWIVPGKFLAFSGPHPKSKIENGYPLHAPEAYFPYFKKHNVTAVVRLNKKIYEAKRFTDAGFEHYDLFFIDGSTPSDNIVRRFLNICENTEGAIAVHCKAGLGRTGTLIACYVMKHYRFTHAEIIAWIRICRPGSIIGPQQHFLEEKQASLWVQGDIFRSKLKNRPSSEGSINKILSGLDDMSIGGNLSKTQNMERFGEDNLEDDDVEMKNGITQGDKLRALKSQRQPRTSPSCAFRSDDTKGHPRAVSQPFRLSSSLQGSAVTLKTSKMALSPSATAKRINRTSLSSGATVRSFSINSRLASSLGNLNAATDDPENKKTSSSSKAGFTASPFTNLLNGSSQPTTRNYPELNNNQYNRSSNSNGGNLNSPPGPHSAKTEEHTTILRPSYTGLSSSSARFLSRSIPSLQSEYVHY
Put plainly: Inhibition of His-tagged CDC14A (unknown origin) expressed in Escherichia coli BL21 cells using para-nitrophenyl phosphate as substrate incubated for 5 to 10 mins by microplate reader based spectrophotometric analysis.

In assay [2] the target is T2, Low molecular weight phosphotyrosine protein phosphatase (Homo sapiens, UniProt P24666).
T2 sequence (P24666 whole entry): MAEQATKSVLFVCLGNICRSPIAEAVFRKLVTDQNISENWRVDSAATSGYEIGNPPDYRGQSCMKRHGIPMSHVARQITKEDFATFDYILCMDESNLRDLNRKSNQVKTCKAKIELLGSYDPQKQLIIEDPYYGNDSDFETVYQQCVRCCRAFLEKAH
The assay is described as follows: Inhibition of His-tagged LMW-PTP isoform A (unknown origin) expressed in Escherichia coli BL21 cells using para-nitrophenyl phosphate as substrate incubated for 5 to 10 mins by microplate reader based spectrophotometric analysis.

In assay [3] the target is Low molecular weight phosphotyrosine protein phosphatase (Homo sapiens) (UniProt P24666). The assay is described as follows: Inhibition of LMW-PTP isoform A in human HepG2 cells assessed as increase in insulin-induced Akt phosphorylation pretreated for 2 hrs followed by insulin stimulation and measured after 30 mins by Western blot analysis. Type of assay: cell-based. The conditions noted are these: dose 2-16 µM. An outline of the steps:
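HepG2 cells in DMEM with 10% FBS at 37 °C and 5% CO2 were grown to 60-80% confluence and serum-starved overnight. They were given vehicle or compound for 2 h, then 50 nM insulin for 30 min. Lysates were run on 10% SDS-PAGE and immunoblotted for phospho-AKT and total AKT with ECL detection. Densitometric pAKT/AKT ratios were normalized to vehicle.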
(In general: A western blot detects proteins with antibodies after separation by electrophoresis.)

Assay [4] has as its target T2, Low molecular weight phosphotyrosine protein phosphatase. Put plainly: Competitive inhibition of His-tagged LMW-PTP isoform A (unknown origin) expressed in Escherichia coli BL21 cells using para-nitrophenyl phosphate as substrate by Lineweaver-Burk plot analysis. In a few lines: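 Recombinant enzyme Ni-NTA purified (Tris pH 7.8, 500 mM NaCl, 250 mM imidazole elution), then Sephadex G75. pNPP hydrolysis in 50 mM 3,3-dimethylglutarate, pH 7.0, 25 °C. Enzyme added last to mixes of varied pNPP and inhibitor concentrations, 5-10 min, NaOH quench. p-nitrophenol read at 405 nm (ε 18,000 M-1cm-1), no-enzyme blank subtracted. Ki fitted by enzyme-kinetics regression.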

Among the data in ChEMBL document CHEMBL4715770, “Inhibition of Low Molecular Weight Protein Tyrosine Phosphatase by an Induced-Fit Mechanism” (J Med Chem, 2016) are IC50, inhibition and Ki values, retold here.

What is called IC50 is the concentration that gives 50% inhibition. Usually Ki stands for the dissociation constant of the complex between target and ligand, obtained from inhibition or displacement.

The molecule `O=C(Nc1ccc(OCc2ccccc2)c(Cl)c1)C(c1ccccc1)S(=O)(=O)O` (centres undefined) showed an IC50 in assay [1] of more than 200 µM.
Take `O=C(Nc1cc(C(F)(F)F)cc(C(F)(F)F)c1)C(c1ccccc1)S(=O)(=O)O` (centres undefined): the values for the IC50 in assay [2] and in assay [1] were 6.39 µM and more than 200 µM, respectively.
For the molecule `O=C(Nc1ccc(-n2ccnc2)cc1)C(c1ccccc1)S(=O)(=O)O` (centres undefined), the IC50 in assay [1] is more than 100 µM.
Same read-out and setting: as for `Cc1c(Br)cc(NC(=O)C(c2ccccc2)S(=O)(=O)O)cc1Br` (centres undefined), the figure is more than 200 µM.
Regarding `O=C(Nc1nc2ccc([N+](=O)[O-])cc2s1)C(c1ccccc1)S(=O)(=O)O` (centres undefined), the inhibition entry in assay [3] is “Dose-dependent effect”. Further, the values for the IC50 in assay [2] and in assay [1] were 2.1 µM and more than 100 µM, respectively. Moreover, in assay [4], the Ki came to 1 µM.
